Source: article PMC8451882 (British Journal of Clinical Pharmacology, 2021)
Where “and” joins values, the source holds several entries; their conditions need not be identical. Equal entries are not always repeated.

Assays:
Multiple ascending dose = assay type: in vivo, human
Summary of the method: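 MAD study in healthy men and women: oral doses of 50, 100 or 200 mg or placebo (6:3), given with food; first dose on day 1. Plasma (K3EDTA) sampled 0.5–48 h after the first dose. Test compound measured by liquid–liquid extraction and LC-MS/MS, calibration range 1.00–1000 ng/mL. Linearity judged from dose-normalised concentration–time profiles.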

[1] = Excretion after intravenous dose in rats; assay type: in vivo; conditions: data held on files at Roche
Solubility = assay type: physicochemical
human P‐gp = human P‐gp (Homo sapiens, UniProt P08183); experiment: In vitro P-gp transport studies; assay type: in vitro ADME; conditions: up to RO5459072 concentrations of 100 μM; data held on files at Roche
human P‐gp, sequence (P08183 whole entry): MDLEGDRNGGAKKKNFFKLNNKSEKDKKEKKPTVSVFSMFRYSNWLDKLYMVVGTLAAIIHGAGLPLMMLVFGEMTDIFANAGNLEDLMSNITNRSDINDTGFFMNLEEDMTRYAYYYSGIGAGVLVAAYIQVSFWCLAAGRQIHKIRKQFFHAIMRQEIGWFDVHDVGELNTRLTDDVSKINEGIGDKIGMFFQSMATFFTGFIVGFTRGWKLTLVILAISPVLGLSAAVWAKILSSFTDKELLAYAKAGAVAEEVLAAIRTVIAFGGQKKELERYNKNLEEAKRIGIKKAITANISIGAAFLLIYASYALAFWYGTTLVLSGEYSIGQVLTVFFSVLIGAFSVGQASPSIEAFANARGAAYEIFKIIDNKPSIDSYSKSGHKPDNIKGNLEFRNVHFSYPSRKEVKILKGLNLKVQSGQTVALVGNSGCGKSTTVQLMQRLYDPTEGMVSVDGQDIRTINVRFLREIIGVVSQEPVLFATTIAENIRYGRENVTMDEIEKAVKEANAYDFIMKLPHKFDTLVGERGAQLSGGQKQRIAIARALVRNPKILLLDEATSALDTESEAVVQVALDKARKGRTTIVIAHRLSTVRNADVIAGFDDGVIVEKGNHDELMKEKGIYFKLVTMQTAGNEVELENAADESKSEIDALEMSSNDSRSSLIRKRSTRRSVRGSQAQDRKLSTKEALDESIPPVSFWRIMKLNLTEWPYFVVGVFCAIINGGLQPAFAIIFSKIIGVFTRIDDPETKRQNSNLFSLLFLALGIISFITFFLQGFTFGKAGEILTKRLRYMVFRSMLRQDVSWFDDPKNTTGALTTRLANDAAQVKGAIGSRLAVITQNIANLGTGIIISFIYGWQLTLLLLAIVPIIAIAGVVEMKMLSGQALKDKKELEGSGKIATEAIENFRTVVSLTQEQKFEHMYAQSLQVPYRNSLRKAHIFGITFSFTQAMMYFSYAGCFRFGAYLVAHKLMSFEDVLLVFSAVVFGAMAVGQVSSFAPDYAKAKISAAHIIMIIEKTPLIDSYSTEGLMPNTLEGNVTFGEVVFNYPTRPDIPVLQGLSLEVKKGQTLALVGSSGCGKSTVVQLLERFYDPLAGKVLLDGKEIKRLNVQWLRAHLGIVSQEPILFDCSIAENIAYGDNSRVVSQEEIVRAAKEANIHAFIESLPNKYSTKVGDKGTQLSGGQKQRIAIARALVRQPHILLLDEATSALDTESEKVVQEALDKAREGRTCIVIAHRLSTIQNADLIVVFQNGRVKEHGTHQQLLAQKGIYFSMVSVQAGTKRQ

[2] = Population compartmental PK model; assay type: in vivo, human
Summary of the method: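 Pooled first-dose plasma concentrations (816 samples) from 39 healthy volunteers, SAD (fasted 1–600 mg; fed 100 mg) and MAD (fed 50–200 mg). Analysed in NONMEM 7.3 with ADVAN9 and first-order conditional estimation. 1- and 2-compartment models tested, with first-order absorption with or without lag time or transit compartments. IIV log-normal. Visual predictive checks used 500 simulations. Reported as estimate (% RSE).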

[3] = Safety and tolerability, SAD study; assay type: in vivo, human; conditions: healthy volunteers, single oral dose up to 600 mg
Summary of the method: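 First-in-human, single-centre, randomised, double-blind, placebo-controlled interleaved-cohort study: 17 healthy men and women in 2 cohorts with 4 periods each. Single oral doses from 1 to 600 mg given fasted, at least 14 days apart. Safety and tolerability assessed before and after dosing and at various time points.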

metabolic enzyme = experiment: In vitro enzymology studies, time-dependent metabolic enzyme inhibition; assay type: in vitro ADME; conditions: RO5459072 and its metabolites; data held on files at Roche
[4] = Safety and tolerability, MAD study; assay type: in vivo, human; conditions: healthy volunteers, doses up to 200 mg BID for 7 days
Summary of the method: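 Single-centre, randomised, double-blind, placebo-controlled MAD study: 22 healthy men and women dosed with food, single dose on day 1, then BID (50, 100, 200 mg) or OD (100 mg) on days 3–9. Active and placebo assigned 6:3. Safety and tolerability assessed before and after dosing and at various time points.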

[5] = BCS/BDDCS classification and permeability; assay type: physicochemical
cathepsin‐S = experiment: Inhibition of cathepsin-S enzyme activity throughout the dosing interval; assay type: in vivo, human; conditions: 50 mg dose
Single ascending dose = assay type: in vivo, human
Summary of the method: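 SAD study in healthy volunteers: micronised drug in hard-gelatine capsules without excipients, given orally after an overnight fast of at least 8 h (1, 3, 30, 100, 300, 600 mg), or 100 mg after a high-fat high-calorie breakfast. Plasma (K3EDTA) sampled 0.5–48 h after dosing and assayed by LC-MS/MS (1.00–1000 ng/mL). Parameters derived by noncompartmental analysis.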

[6] = interindividual variability, CV% (% RSE) [shrinkage]

half-life (Multiple ascending dose; both, human, plasma, oral, average estimated terminal half-lives, fed, 50 mg, 100 mg, 200 mg doses): 8 to 10 h | PK linearity (Multiple ascending dose; fed condition from 50 to 100 mg): linear | fraction of dose found unchanged in the faeces [1]: 50% | solubility (Solubility): < 20 µg/mL | saturability of human P-gp (human P‐gp): not saturable | CL/F, apparent total clearance ([2]; fasted and fed conditions, estimate (% RSE)): 9.38 (3.65) L h^−1 | kaFaPI, first-order absorption rate constant of the proximal intestine ([2]; fasted, doses > 3 mg (10 to 600 mg), estimate (% RSE)): 2.05 h^−1 and 2.05 (6.29) h^−1 | kaFaDI, first-order absorption rate constant of the distal intestine ([2]; fasted, doses > 3 mg, estimate (% RSE)): 0.065 h^−1 and 0.065 (9.31) h^−1 | apparent fraction of the total dose absorbed from the distal intestine ([2]; fasted, on average for doses between 10 and 600 mg): ~ 16% | IIV of D50 [2, 6]: 38.5% (27.3) [40.9%] CV% | IIV of FFaDI [2, 6]: 32.1% (38.9) [41.0%] CV% | IIV of Vc/F [2, 6]: 24.0% (15.0) [14.6%] CV% | IIV of kaFaPI for doses > 3 mg [2, 6]: 33.8% (13.8) [2.44%] CV% | IIV of kaFe [2, 6]: 39.2% (14.8) [4.21%] CV% | time-dependent metabolic enzyme inhibition (metabolic enzyme): absence | Biopharmaceutics Classification System class [5]: 2 | permeability [5]: highly permeable | Tmax (Single ascending dose; both, human, plasma, oral, 100 mg, Tmax, fed): 5 h | half-life (Single ascending dose; both, human, plasma, oral, 600 mg, noncompartmental analysis apparent terminal half-life, fasted, highest doses between 100 and 600 mg): 13 to 16 h | increase in systemic exposure with dose (Single ascending dose; fasted, doses <10 mg): more than dose proportional | increase in systemic exposure with dose (Single ascending dose; fasted, doses >30 mg): less than dose proportional | Tmax delay fed versus fasted (Single ascending dose; fed later than fasted): approximately 1 hour | decrease of estimated average half-life by food (noncompartmental analysis) (Single ascending dose; fed versus fasted): approximately 4 hours
Structure (SMILES): Cn1cc(-c2ccc(S(=O)(=O)[C@@H]3C[C@@H](C(=O)NC4(C#N)CC4)N(C(=O)C4(C(F)(F)F)CC4)C3)c(C(F)(F)F)c2)cn1 [RO5459072]
tolerability [3]: similarly tolerated to placebo | tolerability [4]: tolerated similarly to placebo | inhibition of cathepsin-S enzyme activity in average throughout the dosing interval (cathepsin‐S): about 93%
